# Measured values as given in ChEMBL document CHEMBL3861953 (J Med Chem, 2016).
# Activity calls are given as the source filed them. The rule behind the calls is not given here.
# Tests used:
# Mycobacterium marinum [1] = experiment: Antimycobacterial activity against LuxABCDE expressing Mycobacterium marinum measured after 48 hrs by luminescence based serial dilution assay; type: functional
# Summary of the method: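 LuxABCDE-expressing M. marinum was grown shaking at 32°C in 7H9 with OADC to OD600 0.8-1. 10^5 bacteria per well were exposed to compounds (submicromolar to submillimolar) in 7H9 with 0.5% v/v DMSO at 32°C. Luminescence was followed for 48 h, with amikacin 10 µM as control. MIC was the lowest concentration giving significant signal reduction versus DMSO control at 48 h.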
# Klebsiella pneumoniae = experiment: Toxicity against Klebsiella pneumoniae at 10 uM
# Mycobacterium marinum [2] = experiment: Antivirulence activity against Mycobacterium marinum assessed as Dictyostelium discoideum phagocytic plaque formation at 10 uM preincubated for 2 to 3 hrs followed by Dictyostelium discoideum addition measured after 5 to 9 days in presence of Klebsiella pneumoniae relative to control; type: functional
# Summary of the method: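 Mixed lawn of mid-log Mm pellet resuspended in equal volume of overnight non-virulent Kp culture diluted 10-5; 50 µl spread on SM agar containing compound (10 µM), dried 2-3 h, then 103 Dictyostelium cells added. Incubated 5-9 days at 25 °C; phagocytic plaque diameter scored 0-4 versus DMSO control.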
# [3] = Inhibition of recombinant Mycobacterium tuberculosis InhA expressed in Escherichia coli Rosetta (DE3) pLysS using 2-trans-decenoyl-N-acetylcyste-amine as substrate in presence of NADH by spectrophotometric method
# Summary of the method: (§1)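 His-tagged InhA purified by Ni-chelate then gel filtration. Assay at 25 °C in 30 mM PIPES, 150 mM NaCl, 1 mM EDTA, pH 6.8 with 200 µM trans-2-decenoyl-N-acetylcysteamine, 100 µM NADH, 1 µg enzyme. Initial rate of A340 decrease over 120 s. DMSO 0.1%; triplicates; triclosan positive control.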
# [4] = Toxicity against Dictyostelium discoideum at 10 uM
# Enterococcus faecalis = experiment: Antimicrobial activity against Enterococcus faecalis ATCC 29212 assessed as inhibition of bacterial growth measured after 24 hrs using p-iodonitrotetrazolium violet by broth dilution method; type: functional; settings: ATCC 29212, 24 h
# Summary of the method: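 E. faecalis ATCC 29212 in Mueller-Hinton broth. Compounds were taken up at 2 mg/ml in DMSO (stock) and doubling dilutions were made in MHB. Inoculum was 1-5 × 10^5 final, incubated 37°C for 24 h, with sterility, growth and DMSO solvent controls. Growth was read by reduction of INT (2 mg/ml solution, several hours) to formazan. MIC was the lowest concentration with no red-purple colour or visible turbidity.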
# [5] = tested on: Mycobacterium tuberculosis; experiment: Inhibition of recombinant Mycobacterium tuberculosis InhA expressed in Escherichia coli Rosetta (DE3) pLysS at 30 uM using 2-trans-decenoyl-N-acetylcyste-amine as substrate measured for 120 sec in presence of NADH by spectrophotometric method; summary of the method: as §1
# [6] = Mycobacterium marinum, 48 h, read-out: MIC
smiles,measurement,setting,value
Cc1ccc(/C=C2\SC(=S)N([C@@H](Cc3c[nH]c4ccccc34)C(=O)O)C2=O)c2ccccc12,MIC,Mycobacterium marinum [1]; [6],0.21 µM
same,Activity,Klebsiella pneumoniae,Non-Toxic
same,Activity,Mycobacterium marinum [2],Active
same,IC50,[3],8.7 µM
same,Activity,[4],Non-Toxic
same,MIC,Enterococcus faecalis,2.6 µM
same,inhibition,[5],Active
CCN(CC)c1ccc(/C=C2\SC(=S)N([C@@H](CC(C)C)C(=O)O)C2=O)cc1,MIC,Mycobacterium marinum [1]; [6],2.46 µM
same,Activity,Klebsiella pneumoniae,Non-Toxic
same,Activity,Mycobacterium marinum [2],Active
same,IC50,[3],22.4 µM
same,Activity,[4],Non-Toxic
same,inhibition,[5],Active
CN(C)c1ccc(/C=C2\SC(=S)N([C@@H](Cc3c[nH]c4ccccc34)C(=O)O)C2=O)cc1 (stereo in doubt; 12) [listing 1 of 2 here],MIC,Mycobacterium marinum [1],22.17 µM
same,IC50,[3],28.6 µM
Cc1ccc(/C=C2\SC(=S)N([C@H](Cc3c[nH]c4ccccc34)C(=O)O)C2=O)c2ccccc12,MIC,Mycobacterium marinum [1]; [6],2.11 µM
same,Activity,Klebsiella pneumoniae,Non-Toxic
same,Activity,Mycobacterium marinum [2],Active
same,IC50,[3],11 µM
same,Activity,[4],Non-Toxic
same,MIC,Enterococcus faecalis,5.2 µM
same,inhibition,[5],Active
O=C(O)[C@H](Cc1c[nH]c2ccccc12)N1C(=O)/C(=C/c2c3ccccc3c(Cl)c3ccccc23)SC1=S,MIC,Mycobacterium marinum [1]; [6],184 µM
same,Activity,Klebsiella pneumoniae,Non-Toxic
same,Activity,Mycobacterium marinum [2],Active
same,IC50,[3],2.9 µM
same,Activity,[4],Non-Toxic
same,MIC,Enterococcus faecalis,0.57 µM
same,inhibition,[5],Active
CC(C)C[C@@H](C(=O)O)N1C(=O)/C(=C/c2ccc(N(C)C)c3ccccc23)SC1=S,inhibition,[5],Active
CCCc1ccc(/C=C2\SC(=S)N([C@H](Cc3c[nH]c4ccccc34)C(=O)O)C2=O)cc1,MIC,Mycobacterium marinum [1]; [6],55.5 µM
same,Activity,Klebsiella pneumoniae,Non-Toxic
same,Activity,Mycobacterium marinum [2],Active
same,IC50,[3],13 µM
same,Activity,[4],Non-Toxic
same,inhibition,[5],Active
CN(C)c1ccc(/C=C2\SC(=S)N([C@@H](Cc3c[nH]c4ccccc34)C(=O)O)C2=O)c2ccccc12,MIC,Mycobacterium marinum [1]; [6],1.99 µM
same,Activity,Klebsiella pneumoniae,Non-Toxic
same,Activity,Mycobacterium marinum [2],Active
same,IC50,[3],19.1 µM
same,Activity,[4],Non-Toxic
same,inhibition,[5],Active
O=C(O)[C@H](Cc1c[nH]c2ccccc12)N1C(=O)/C(=C/c2ccc(N(CCCl)CCCl)cc2)SC1=S,MIC,Mycobacterium marinum [1]; [6],1.82 µM
same,Activity,Klebsiella pneumoniae,Non-Toxic
same,Activity,Mycobacterium marinum [2],Active
same,IC50,[3],12.2 µM
same,Activity,[4],Non-Toxic
same,inhibition,[5],Active
CN(C)c1ccc(/C=C2\SC(=S)N([C@@H](Cc3c[nH]c4ccccc34)C(=O)O)C2=O)cc1 (stereo in doubt; 24) [listing 1 of 2 here],MIC,Mycobacterium marinum [1],2.08 µM
same,Activity,Klebsiella pneumoniae,Non-Toxic
same,IC50,[3],14.7 µM
same,Activity,[4],Non-Toxic
O=C(O)[C@@H](Cc1c[nH]c2ccccc12)N1C(=O)/C(=C/c2ccc(N(CCCl)CCCl)cc2)SC1=S,MIC,Mycobacterium marinum [1]; [6],18.3 µM
same,Activity,Klebsiella pneumoniae,Non-Toxic
same,Activity,Mycobacterium marinum [2],Active
same,IC50,[3],15.2 µM
same,Activity,[4],Non-Toxic
same,inhibition,[5],Active
CC(C)CC(N1C(=O)/C(=C/c2ccc(N(C)C)c3ccccc23)SC1=S)P(=O)(O)O (configuration not stated),MIC,Mycobacterium marinum [1]; [6],21.6 µM
same,Activity,Klebsiella pneumoniae,Non-Toxic
same,Activity,Mycobacterium marinum [2],Active
same,IC50,[3],19.1 µM
same,Activity,[4],Non-Toxic
same,inhibition,[5],Active
CN(C)c1ccc(/C=C2\SC(=S)N([C@@H](Cc3c[nH]c4ccccc34)C(=O)O)C2=O)cc1 (stereo in doubt; 24) [listing 2 of 2 here],Activity,Mycobacterium marinum [2],Active
same,inhibition,[5],Active
CCCCC(C(=O)O)N1C(=O)/C(=C/c2ccc(N(C)C)c3ccccc23)SC1=S (racemic),MIC,Mycobacterium marinum [1]; [6],2.33 µM
same,IC50,[3],24.4 µM
same,inhibition,[5],Active
NCC[C@H](O)C(=O)N[C@@H]1C[C@H](N)[C@@H](O[C@H]2O[C@H](CN)[C@@H](O)[C@H](O)[C@H]2O)[C@H](O)[C@H]1O[C@H]1O[C@H](CO)[C@@H](O)[C@H](N)[C@H]1O [AMIKACIN],MIC,Mycobacterium marinum [1]; [6],1.7 µM
O=C(O)[C@H](Cc1c[nH]c2ccccc12)N1C(=O)/C(=C/c2ccc(Cl)cc2Cl)SC1=S,MIC,Mycobacterium marinum [1]; [6],21 µM
same,Activity,Klebsiella pneumoniae,Non-Toxic
same,Activity,Mycobacterium marinum [2],Active
same,IC50,[3],9.5 µM
same,Activity,[4],Non-Toxic
same,inhibition,[5],Active
Oc1cc(Cl)ccc1Oc1ccc(Cl)cc1Cl [TRICLOSAN],MIC,Mycobacterium marinum [1]; [6],8.63 µM
same,IC50,[3],6.1 µM
CCCc1ccc(/C=C2\SC(=S)N([C@@H](Cc3c[nH]c4ccccc34)C(=O)O)C2=O)cc1,MIC,Mycobacterium marinum [1]; [6],22.2 µM
same,Activity,Klebsiella pneumoniae,Non-Toxic
same,Activity,Mycobacterium marinum [2],Active
same,IC50,[3],13 µM
same,Activity,[4],Non-Toxic
same,inhibition,[5],Active
CN(C)c1ccc(/C=C2\SC(=S)N([C@@H](Cc3c[nH]c4ccccc34)C(=O)O)C2=O)cc1 (stereo in doubt; 12) [listing 2 of 2 here],inhibition,[5],Active
CC(C)C[C@H](C(=O)O)N1C(=O)/C(=C/c2ccc(N(C)C)c3ccccc23)SC1=S,inhibition,[5],Active
O=C(O)[C@H](Cc1c[nH]c2ccccc12)N1C(=O)/C(=C/c2ccc(Cl)cc2)SC1=S,MIC,Mycobacterium marinum [1]; [6],21.1 µM
same,Activity,Klebsiella pneumoniae,Non-Toxic
same,Activity,Mycobacterium marinum [2],Active
same,IC50,[3],19.7 µM
same,Activity,[4],Non-Toxic
same,inhibition,[5],Active
